EBI2 antag – EBI2 receptor antagonists, beta-arrestin recruitment, primary screen, cell-based, luminescence, 7a,25-OHC stimulation, uHTS. 7a,25-OHC stimulated. inhibition, % at 5 µM. 0.81% of 360,000 active. AID 651636, 2012; in the data active = inhibition above about 38%;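 also: enzyme fragment complementation signal reports receptor beta-arrestin coupling in cells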
Target sequence (P32249 whole entry, looked up, the tested form may be a part): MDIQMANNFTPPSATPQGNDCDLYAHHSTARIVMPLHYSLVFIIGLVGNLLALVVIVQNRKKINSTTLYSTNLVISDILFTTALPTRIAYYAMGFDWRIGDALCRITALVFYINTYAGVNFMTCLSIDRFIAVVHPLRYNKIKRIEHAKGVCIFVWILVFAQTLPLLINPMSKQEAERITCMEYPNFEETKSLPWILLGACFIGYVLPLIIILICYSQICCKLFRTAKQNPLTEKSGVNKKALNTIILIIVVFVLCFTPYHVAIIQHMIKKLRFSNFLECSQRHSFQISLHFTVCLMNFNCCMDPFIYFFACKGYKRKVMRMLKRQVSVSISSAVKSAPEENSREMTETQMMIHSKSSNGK
Exocytosis inh – LAMP-1 surface exposure blockers, TALL-104 cells – cell-based, flow cytometry, MLPCN library, primary screen; TALL-104 LAMP-1 surface exposure; cells stimulated with thapsigargin and PMA; 0.66% of 360,000 active; inhibition, % at 10 µM;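 active = inhibition above about 55%, limit read from the data; inconclusive = no clear call, values can overlap the other calls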
MC4R barr agon – MC4R agonists recruiting beta-arrestin, primary screen, cell-based, luminescence, agonist arm of biased-ligand search; AID 540308, 2011; U2OS MC4R beta-arrestin complementation; percent of melanotan II response, DMSO zero; activation, % at 8.9 µM; 0.98% of 360,000 active; Melanocortin receptor 4 (Homo sapiens), P32245;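 active = activation above a per-plate cutoff, the mean activation of sample wells on that plate plus 3 SD, cut at about 8% in these data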
Myeloid diff MLP – induction of myeloid progenitor differentiation, primary screen, cell-based, flow cytometry, MLPCN library | ER-HoxA9 myeloid progenitors, lysozyme-GFP differentiation | calls only at 10 µM | 1% of 360,000 active | AID 624256, 2012;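 active = normalized GFP-positive differentiation at or above the plate's own cutoff, the solvent-only control mean plus 3 SD; inconclusive = no clear call, values can overlap the other calls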;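 also: cells exposed to compound for four days before flow analysis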
MC4R antag cAMP – MC4R antagonists of cAMP signaling, primary screen, cell-based, TR-FRET, antagonist arm of biased-ligand search; MC4R-expressing cells, MTII-stimulated cAMP, LANCE TR-FRET; inhibition, % at 6.5 µM; 0.48% of 360,000 active;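 active = inhibition above its plate's cutoff, the mean of tested wells on that plate plus 3 SD, cut at about 29% in these data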
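Assay system: U2OS-MC4R stable cell line; Also added: Melanotan II; Technique: Eu-cAMP/anti-cAMP TR-FRET, emission 671 nm; Times: 30-min compound, 1-h challenge, 1-h detection, room temperature.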
EBI2 conf – EBI2 antagonist hit retest, beta-arrestin, confirmation, cell-based, single concentration, luminescence, 7a,25-OHC stimulation; shares compounds with EBI2 antag; 7a,25-OHC antagonism; inhibition, % at 5 µM; 29% of 2,400 active;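 active = inhibition of at least 50%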
EBI2 agonist – EBI2 agonist activity of antagonist hits, confirmation, counter-screen for EBI2 antagonist project, cell-based, single concentration, agonist mode, luminescence. AID 652000, 2013. EBI2-expressing cells, 60 min; 0% vehicle, 100% 7α,25-dihydroxycholesterol control. shares compounds with EBI2 antag. activation, % at 5 µM. 2,400 tested, under 10 active;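 active = activation of at least 50%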
bGal cs – E. coli beta-galactosidase enzyme inhibition, confirmation, counter-screen for EBI2 antagonist project, biochemical, luminescence, single concentration | shares compounds with EBI2 antag | purified beta-galactosidase, luminescent Galacton Star, 15 min | inhibition, % at 5 µM | 1% of 2,400 active;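 active = replicate-average signal at least 3 plate SD below neutral wells, shown as high inhibition, flagging enzyme-inhibiting false positives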;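 also: higher means stronger loss of beta-gal luminescence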
Large screens that a line does not name were inactive (follow-up assays come after a bar, where shown). Sampled rows, rich in hits. Any-hit rate of the full collection: about 3.7%.

Cc1ccc(/C=C/C(=O)OCC(=O)NCCN2C(=O)CSC2=O)cc1	EBI2 antag 56 | EBI2 conf 58 | EBI2 agonist inactive | bGal cs inactive
CCc1ccccc1NC(=O)CN1CCN(C(=O)C2CCN(C(=O)/C=C/c3ccccc3)CC2)CC1	EBI2 antag 77 | EBI2 conf 52 | EBI2 agonist inactive | bGal cs inactive
Cc1cccc(N2CCN(C(=O)CNC(=O)Cc3ccccc3)CC2)c1C	none
C[C@@H]1CN([C@H](C)CO)C(=O)c2cc(Br)cnc2O[C@@H]1CN(C)Cc1ccc(F)cc1	none
CN(c1ccccc1)c1nc(N)c([N+](=O)[O-])c(NCc2ccccc2)n1	none
CC(=O)NCC(=O)OCC(=O)c1ccc(C)cc1	none
COc1ccccc1CN1CCc2c([nH]c3ccccc23)C1	none
CCOC(=O)c1cc(NC(=O)CC(C)(C)CC(=O)O)ccc1N1CCCCC1	none
COc1ccc(NC(=O)CSc2nnc3n2CCCCC3)cc1OC	none
Cc1ccc(C(=O)N2CCN(c3ccc([N+](=O)[O-])c(NCc4ccco4)c3)CC2)cc1	EBI2 antag 42 | EBI2 conf inactive | EBI2 agonist inactive | bGal cs inactive
Cc1ccc2nc(-c3ccc(NS(=O)(=O)c4c(C)n(C)c(=O)n(C)c4=O)cc3)sc2c1	none
CC(C)c1ccc(C(C)NCCS(=O)(=O)c2ccc(Cl)cc2)cc1 (stereo not given)	EBI2 antag 72 | EBI2 conf inactive | EBI2 agonist inactive | bGal cs inactive
CC(C)(C)OC(=O)N(CCc1ccccc1)Cc1ccccc1OCc1cccc(NC(=O)C2CCCC2)c1	none
COc1ccc(-c2nc3c(Cl)cc(C(F)(F)F)cn3c2Cc2ccsc2)cc1OC	none (no result: MC4R barr agon, MC4R antag cAMP)
COc1ccc(-c2cc(C3CCN(Cc4cccc(C(F)(F)F)c4)CC3)[nH]n2)cc1	EBI2 antag 55 | EBI2 conf inactive | EBI2 agonist inactive | bGal cs inactive
CC(=O)Nc1ccc(S(=O)(=O)N2CCC(C(=O)NCCc3c[nH]c4ccccc34)CC2)cc1	EBI2 antag 49 | EBI2 conf inactive | EBI2 agonist inactive | bGal cs inactive
COc1ccc(/C=C(/NC(=O)c2ccc(OC)cc2)C(=O)NCCc2c[nH]c3ccccc23)cc1	none
N#Cc1ccc(OCC(=O)N2CCN(S(=O)(=O)c3cccc(Cl)c3)CC2)cc1	EBI2 antag 53.6 | EBI2 conf inactive | EBI2 agonist inactive | bGal cs inactive
COc1cc(F)c(C2=CC(=O)C[C@H](c3ccc(Cl)cc3)C2)cc1F	EBI2 antag 58 | EBI2 conf inactive | EBI2 agonist inactive | bGal cs inactive
O=c1[nH]c(CN2CCN(S(=O)(=O)c3ccc(Cl)cc3)CC2)nc2cc(Cl)ccc12	EBI2 antag 89 | EBI2 conf 69 | EBI2 agonist inactive | bGal cs inactive
O=C(C1=C[C@@H](c2ccc(Br)cc2)C[C@@H](OCc2ccc(CO)cc2)O1)N1CCN(Cc2ccc3c(c2)OCO3)CC1	EBI2 antag 40.9 | EBI2 conf inactive | EBI2 agonist inactive | bGal cs inactive
CCOc1ccc(CN(C)C(=O)CNC(=O)C2CCCCC2)cc1	Exocytosis inh inconclusive
O=C(c1ccc(F)cc1)C1CCN(C(=O)c2ccccc2F)CC1	none
COc1ccc(N2CCN(C(=O)c3cc(-c4ccc(F)cc4)[nH]c3C)CC2)cc1	EBI2 antag 93 | EBI2 conf 62 | EBI2 agonist inactive | bGal cs inactive
COc1ccc(C2CC=C(C(C)=O)CN2S(=O)(=O)c2ccc(Cl)cc2)cc1 (stereo not given)	none (no result: MC4R barr agon, MC4R antag cAMP)
Cc1cc(C(=O)Nc2ccc(N3CCCC3)c(Cl)c2)ccc1[N+](=O)[O-]	none
COc1ccccc1N1CCN(C(=O)c2ccc(-c3ccccc3)cc2)CC1	EBI2 antag 73.5 | EBI2 conf inactive | EBI2 agonist inactive | bGal cs inactive
CN(CC(=O)Nc1cccc(F)c1)C(=O)CCCc1cccs1	none
COc1ccc([C@H]2CN(c3ccc(OC)cc3)C(=O)[C@@H]2CC(=O)Nc2ccccc2)cc1	EBI2 antag 46 | EBI2 conf 53 | EBI2 agonist inactive | bGal cs inactive
O=C(NC1CCCC1)C1CCN(C(=O)c2ccc(-c3ccccc3)cc2)CC1	EBI2 antag 49.4 | EBI2 conf inactive | EBI2 agonist inactive | bGal cs inactive
O=C(c1ccc(Cl)c(Cl)c1)N1CCN(Cc2ccc3c(c2)OCO3)CC1	EBI2 antag 57 | EBI2 conf inactive | EBI2 agonist inactive | bGal cs inactive
O=C(c1ccc(-c2ccccc2)cc1)N1CCN(c2ncccn2)CC1	EBI2 antag 49.5 | EBI2 conf inactive | EBI2 agonist inactive | bGal cs inactive
O=C1C=C(c2cccc(Br)c2)C[C@@H](c2ccc(Cl)cc2)C1	EBI2 antag 46 | EBI2 conf inactive | EBI2 agonist inactive | bGal cs inactive
CC(C#N)(CCc1ccccn1)CCc1ccccn1	none
CCOc1ccc(C(=O)CC(=O)C(=O)NCCc2ccc(OC)c(OC)c2)cc1	none
COc1ccc(OC)c(S(=O)(=O)N2CCN(CC(O)COc3ccc(C#N)cc3)CC2)c1 (stereo not given)	EBI2 antag 45 | EBI2 conf inactive | EBI2 agonist inactive | bGal cs inactive
COc1cc2nc(CN3CCN(S(=O)(=O)c4ccc(Cl)cc4)CC3)[nH]c(=O)c2cc1OC	EBI2 antag 56 | EBI2 conf inactive | EBI2 agonist inactive | bGal cs inactive
CSCCC(NS(=O)(=O)c1ccc(C)cc1)C(=O)N1CC=C(c2ccccc2)CC1 (stereo not given)	none
O=C(Nc1ccc2ncccc2c1)c1ccccc1	none
O=c1[nH]c(CN2CCN(S(=O)(=O)c3cccs3)CC2)nc2c(Br)cc(Br)cc12	EBI2 antag 54 | EBI2 conf inactive | EBI2 agonist inactive | bGal cs inactive
COc1ccc(-c2cc(C(F)(F)F)n3nc(C(N)=O)cc3n2)cc1	none
Cc1cccc(N2CCN(C(=O)NCc3ccc(F)cc3)CC2)c1C	EBI2 antag 58 | EBI2 conf inactive | EBI2 agonist inactive | bGal cs inactive
COc1cc(-c2nnc(COC(=O)c3ccc([N+](=O)[O-])o3)o2)cc(OC)c1OC	none
Cc1c(NC(=O)c2ccc(-c3cccc([N+](=O)[O-])c3)o2)c(=O)n(-c2ccccc2)n1C	none

Screening data (PubChem)
